Laboratory results: ChEMBL document CHEMBL1129660, “Studies on 6-aminoquinolones: synthesis and antibacterial evaluation of 6-amino-8-methylquinolones” (J Med Chem, 1996)
Converted amounts (≈) assume the structure as drawn.

How the values were obtained:
Type in all cases: functional
[1] = Geometric mean of antibacterial activity (Gram -ve bacteria) of the compound
How it was run: (§1)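 Geometric means calculated from agar-dilution MICs (µg/mL), taken separately across the five Gram-positive and the eight Gram-negative panel strains.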

Escherichia coli [2] = assay: Antibacterial activity tested against Escherichia coli ATCC 8739
How it was run: (§2)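 MICs (µg/mL) determined by conventional agar dilution against a panel of eight Gram-negative and five Gram-positive reference strains.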

Pseudomonas aeruginosa = assay: Antibacterial activity tested against P. ae (Pseudomonas aeruginosa) ATCC 9027; how it was run: as §2
[3] = test system: Staphylococcus epidermidis; assay: Antibacterial activity tested against Staphylococcus epidermidis HCF Berset C; how it was run: as §2
Klebsiella pneumoniae = assay: Antibacterial activity tested against Klebsiella pneumoniae (Klebsiella pneumoniae) ATCC 10031; how it was run: as §2
Staphylococcus aureus [4] = assay: Antibacterial activity against Staphylococcus aureus MPR 5; how it was run: as §2
Enterococcus faecalis = assay: Antibacterial activity tested against Streptococcus faecalis LEP Br; how it was run: as §2
Staphylococcus aureus [5] = assay: Antibacterial activity against Staphylococcus aureus ATCC 6538; how it was run: as §2
[6] = test system: Staphylococcus epidermidis; assay: Antibacterial activity tested against Staphylococcus epidermidis CPHL A2; how it was run: as §2
Bacteria = assay: Geometric mean of antibacterial activity (Gram +ve bacteria) of the compound; how it was run: as §1
Shigella = assay: Antibacterial activity tested against Shigella enteritidis; how it was run: as §2
Enterobacter cloacae = assay: Antibacterial activity tested against Enterobacter cloacae OMNFI 174
Proteus vulgaris = assay: Antibacterial activity tested against Proteus vulgaris CNUR 5; how it was run: as §2
Providencia stuartii = assay: Antibacterial activity tested against Providencia stuartii CNUR 5; how it was run: as §2
Escherichia coli [7] = assay: Antibacterial activity tested against Escherichia coli ISF 432; how it was run: as §2

Row | Structure (SMILES) | MIC (Escherichia coli [2]) [µg/mL] | MIC [3] [µg/mL] | MIC (Klebsiella pneumoniae) [µg/mL] | MIC (Staphylococcus aureus [4]) [µg/mL] | MIC (Enterococcus faecalis) [µg/mL] | MIC (Staphylococcus aureus [5]) [µg/mL] | MIC [6] [µg/mL] | MIC (Shigella) [µg/mL] | MIC (Enterobacter cloacae) [µg/mL] | MIC (Proteus vulgaris) [µg/mL] | MIC (Providencia stuartii) [µg/mL] | MIC (Escherichia coli [7]) [µg/mL] | Geometric mean [1] | MIC (Pseudomonas aeruginosa) [µg/mL] | Geometric mean (Bacteria)
1 | Cc1c(N2CC=CCC2)c(N)cc2c(=O)c(C(=O)O)cn(C3CC3)c12 | 1 (≈ 2.95 µM) | > 128 | 1 (≈ 2.95 µM) | > 128 | > 128 | > 128 | > 128 | > 128 | > 128 | > 128 | > 128 | 1 (≈ 2.95 µM) | 20.749 | > 128 | 128
2 | Cc1c(N2CCCCC2)c([N+](=O)[O-])cc2c(=O)c(C(=O)O)cn(C3CC3)c12 | 32 (≈ 86.2 µM) | 8 (≈ 21.5 µM) | 64 (≈ 172 µM) | 1 (≈ 2.69 µM) | 32 (≈ 86.2 µM) | 32 (≈ 86.2 µM) | 8 (≈ 21.5 µM) | 64 (≈ 172 µM) | 64 (≈ 172 µM) | 64 (≈ 172 µM) | 64 (≈ 172 µM) | 4 (≈ 10.8 µM) | 41.5 | 64 (≈ 172 µM) | 9.189
3 | Cc1c(N2CCC(C)CC2)c(N(C)C)cc2c(=O)c(C(=O)O)cn(C3CC3)c12 | 64 (≈ 167 µM) | 8 (≈ 20.9 µM) | 64 (≈ 167 µM) | 16 (≈ 41.7 µM) | 32 (≈ 83.4 µM) | 64 (≈ 167 µM) | 32 (≈ 83.4 µM) | 64 (≈ 167 µM) | 64 (≈ 167 µM) | 64 (≈ 167 µM) | 64 (≈ 167 µM) | 64 (≈ 167 µM) | 64 | 64 (≈ 167 µM) | 24.251

Continued, in another order:

Row | MIC (Escherichia coli [2]) [µg/mL] | MIC [3] [µg/mL] | MIC (Klebsiella pneumoniae) [µg/mL] | MIC (Staphylococcus aureus [4]) [µg/mL] | MIC (Enterococcus faecalis) [µg/mL] | MIC (Staphylococcus aureus [5]) [µg/mL] | MIC [6] [µg/mL] | MIC (Shigella) [µg/mL] | MIC (Enterobacter cloacae) [µg/mL] | MIC (Proteus vulgaris) [µg/mL] | MIC (Providencia stuartii) [µg/mL] | MIC (Escherichia coli [7]) [µg/mL] | Structure (SMILES) | Geometric mean [1] | MIC (Pseudomonas aeruginosa) [µg/mL] | Geometric mean (Bacteria)
4 | 1 (≈ 2.77 µM) | 8 (≈ 22.2 µM) | 0.06 (≈ 0.166 µM) | 4 (≈ 11.1 µM) | 64 (≈ 178 µM) | 4 (≈ 11.1 µM) | 4 (≈ 11.1 µM) | 0.25 (≈ 0.694 µM) | 0.25 (≈ 0.694 µM) | 32 (≈ 88.8 µM) | 4 (≈ 11.1 µM) | 0.06 (≈ 0.166 µM) | CN1CCN(c2c(N)cc3c(=O)c(C(=O)O)cn(C4CC4)c3c2F)CC1 | 0.699 | 2 (≈ 5.55 µM) | 8
5 | 0.125 (≈ 0.351 µM) | 1 (≈ 2.81 µM) | 0.03 (≈ 0.0842 µM) | 1 (≈ 2.81 µM) | 4 (≈ 11.2 µM) | 1 (≈ 2.81 µM) | 1 (≈ 2.81 µM) | 0.06 (≈ 0.168 µM) | 0.125 (≈ 0.351 µM) | 4 (≈ 11.2 µM) | 2 (≈ 5.61 µM) | 0.03 (≈ 0.0842 µM) | Cc1c(N2CCNC(C)C2)c(N)cc2c(=O)c(C(=O)O)cn(C3CC3)c12 (stereo not given) | 0.225 | 1 (≈ 2.81 µM) | 1.319
6 | 0.25 (≈ 0.761 µM) | 16 (≈ 48.7 µM) | 0.25 (≈ 0.761 µM) | 64 (≈ 195 µM) | 128 (≈ 390 µM) | 64 (≈ 195 µM) | 16 (≈ 48.7 µM) | 0.25 (≈ 0.761 µM) | 0.25 (≈ 0.761 µM) | 32 (≈ 97.5 µM) | 32 (≈ 97.5 µM) | 0.03 (≈ 0.0914 µM) | Nc1cc2c(=O)c(C(=O)O)cn(C3CC3)c2cc1N1CCNCC1 | 0.836 | 2 (≈ 6.09 µM) | 42.224
7 | 0.25 (≈ 0.798 µM) | 128 (≈ 408 µM) | 0.25 (≈ 0.798 µM) | 128 (≈ 408 µM) | 128 (≈ 408 µM) | 128 (≈ 408 µM) | 128 (≈ 408 µM) | 16 (≈ 51.1 µM) | 8 (≈ 25.5 µM) | 128 (≈ 408 µM) | 128 (≈ 408 µM) | 0.25 (≈ 0.798 µM) | Nc1cc2c(=O)c(C(=O)O)cn(C3CC3)c2cc1N1CCCC1 | 6.73 | 128 (≈ 408 µM) | 128
8 | 0.06 (≈ 0.162 µM) | 2 (≈ 5.4 µM) | 0.03 (≈ 0.081 µM) | 1 (≈ 2.7 µM) | 16 (≈ 43.2 µM) | 1 (≈ 2.7 µM) | 1 (≈ 2.7 µM) | 0.25 (≈ 0.675 µM) | 0.5 (≈ 1.35 µM) | 8 (≈ 21.6 µM) | 2 (≈ 5.4 µM) | 0.03 (≈ 0.081 µM) | Cc1c(N2CC(C)NC(C)C2)c(N)cc2c(=O)c(C(=O)O)cn(C3CC3)c12 (stereo not given) | 0.348 | 2 (≈ 5.4 µM) | 2
